STAT1 activator = STAT1 signaling activation; 2.6% of 200,000 active; activation (% of control), % at 5.5 µM; NIH 3T3 STAT1-luciferase reporter, IFN-gamma, luminescence; 100% = IFN-gamma alone, no compound;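 active = activation above the screen-wide mean activation plus 3 SD, cut at about 130% in these data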
STAT3 inh-1 = inhibitors of IL-6 induced STAT3 signaling; inhibition, % at 5.5 µM; 0.89% of 190,000 active; U3A cells, IL-6 STAT3-luciferase reporter, luminescence; host cell line lacks STAT1;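 active = inhibition above the mean inhibition across all screened compounds plus 3 SD, cut at about 44% in these data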
STAT3 activator = increases IL-6 driven STAT3 reporter signal. 0.91% of 190,000 active. activation (% of control), % at 5.6 µM. AID 871. U3A cells, IL-6 STAT3-luciferase reporter, luminescence; 100% = signal with IL-6 EC80 alone;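 active = activation above the screen-wide mean of compound activation plus 3 SD, cut at about 130% in these data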
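Detection: reporter luminescence signal / Assay system: STAT1-lacking human U3A cells, STAT3 luciferase reporter / Incubation: compound pre-incubation 1 h before IL-6, then 6 h stimulation at 37 °C / Control set: IL-6-only high control / Read-out: % activation relative to IL-6 control / Probe or stimulus: Interleukin-6, 33 ng/mL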
NF-kB neuron act = compounds increasing NF-kB expression in human neuronal cells | AID 1239 | fold change at 12.5 µM | 1.6% of 190,000 active | NF-kB reporter expression; hits give high values; in the data active = fold change above about 3.3
STAT1 blocker = reduces IFN-gamma driven STAT1 reporter signal; NIH 3T3 STAT1-luciferase reporter, luminescence; inhibition, % at 5.5 µM; 0.35% of 200,000 active; AID 920;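 active = inhibition above a set limit, the mean inhibition across all tested compounds plus 3 SD, cut at about 34% in these data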
APP 5'UTR act = activates APP 5'UTR luciferase reporter; SH-SY5Y APP 5'UTR luciferase reporter, luminescence; zero percent = DMSO vehicle wells; activation, % at 2 µM; 1% of 190,000 active;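 active = activation above a set limit, based on mean plus 3 SD of controls, cut at about 140% in these data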
STAT3 inh-2 = STAT3 inhibition, confirmation assay; shares compounds with STAT3 inh-1; U3A cells, IL-6 STAT3 luciferase reporter, luminescence; cell line lacks STAT1; inhibition, % at 5.7 µM; 45% of 1,200 active; AID 1265;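 active = inhibition above the hit cutoff computed for the primary STAT3 screen, cut at about 44% in these data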
NFkB inh STAT3ct = NF-kappaB inhibition in STAT3 inhibitor counter-screen; HEK293T NF-kB luciferase reporter, TNF-alpha induced; 36% of 1,200 active; shares compounds with STAT3 inh-1; AID 1308; inhibition, % at 5.7 µM;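 active = inhibition above the mean of solvent-only control wells plus 3 SD, cutoff set per campaign, cut at about 13% in these data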
STAT1 inh STAT3c = counter-screen for STAT3 inhibitors: STAT1 inhibition; 27% of 1,200 active; inhibition, % at 5.7 µM; shares compounds with STAT3 inh-1; NIH 3T3 STAT1-luciferase reporter, IFN-gamma induced, luminescence;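 active = inhibition above the mean plus 3 SD of solvent-only control wells, limit set per screening run, cut at about 16% in these data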
Large screens that a line does not name were inactive (follow-up assays come after a bar, where shown). An excerpt weighted towards active compounds, which were near 5.1% of everything screened.

CCCOc1ccc(/C=N/NC(=S)Nc2ccccc2[N+](=O)[O-])c(O)c1	STAT3 inh-1 92 | STAT3 inh-2 48 | NFkB inh STAT3ct inactive | STAT1 inh STAT3c inactive
CC(=O)c1ccc(N=Nc2ccc(C)cc2)cc1	STAT3 inh-1 81.8, NF-kB neuron act 4.8, APP 5'UTR act 282.7 | STAT3 inh-2 44.4 | NFkB inh STAT3ct inactive | STAT1 inh STAT3c inactive
O=C(/C=C/c1ccccc1)N1CCN(c2c(Cl)cccc2[N+](=O)[O-])CC1	none
Cn1ncc(Br)c1C(=O)Nc1ccc(Br)cn1	none
COc1cc(/C=N/Nc2cccc3cccnc23)cc(OC)c1O	none
C/C(CC(=O)Nc1ccc(F)cc1)=N\NC(=O)COc1ccccc1	none
CCOc1ccc(NC(=O)Nc2cccs2)cc1	NF-kB neuron act 4.52 (no result: APP 5'UTR act)
Cc1csc(NC(=O)Cc2nn(C)c(=O)c3ccccc23)n1	STAT3 inh-1 54 | STAT3 inh-2 60 | NFkB inh STAT3ct 18 | STAT1 inh STAT3c 21
CCCCN1C(C)=CC(=C2C(=O)c3ccccc3C2=O)C=C1C	STAT3 inh-1 71, APP 5'UTR act 180 | STAT3 inh-2 inactive | NFkB inh STAT3ct inactive | STAT1 inh STAT3c inactive
O=c1c2ccccc2nc(N/N=C/c2ccc(O)cc2)n1O	STAT3 inh-1 52 | STAT3 inh-2 inactive | NFkB inh STAT3ct 16 | STAT1 inh STAT3c 34
CCOC(=O)c1c(C)oc(NC(=O)CCl)c1C(=O)OCC	none
Cc1nc(NC(=O)/C=C/c2ccco2)sc1C	STAT1 activator 144, STAT3 inh-1 45 | STAT3 inh-2 inactive | NFkB inh STAT3ct inactive | STAT1 inh STAT3c inactive
Cn1ncc(Cl)c1C(=O)Nc1nc2ccc(Cl)cc2s1	STAT1 activator 149.8
COc1ccc(/C=C/C2=CC(C)(C)NC(=S)N2)cc1	none
Clc1ccc(/C=N/Nc2nn[nH]n2)cc1	none
Cc1ccccc1-c1nnc(SCC#N)o1	none
COc1ccc(CC(=O)Nc2cccc(S(=O)(=O)N3CCCCCC3)c2)cc1OC	STAT3 inh-1 74 | STAT3 inh-2 75 | NFkB inh STAT3ct 27 | STAT1 inh STAT3c 19
Cn1nc(CC(=O)Nc2cccc3ncccc23)c2ccccc2c1=O	STAT3 inh-1 46 | STAT3 inh-2 inactive | NFkB inh STAT3ct inactive | STAT1 inh STAT3c 17
CCCCNC(=O)c1ccccc1Cl	none
Cc1nc2ccc(C(=O)N3c4ccccc4CC3C)cc2s1 (stereo unspecified)	none
CCOC(=O)c1c(NC(=O)C2CCCCC2C(=O)O)sc2c1CCCCC2 (stereo unspecified)	none
Cc1c(Br)c([N+](=O)[O-])nn1CC(=O)Nc1cccc2nonc12	none
COc1ccc(CCNc2c(C)c(C)nc3ncnn23)cc1	STAT3 inh-1 82 | STAT3 inh-2 85 | NFkB inh STAT3ct 32 | STAT1 inh STAT3c 26
COc1ccc(/C=N/NC(=S)Nc2ccccc2[N+](=O)[O-])cc1O	STAT3 inh-1 94, APP 5'UTR act 206 | STAT3 inh-2 83 | NFkB inh STAT3ct inactive | STAT1 inh STAT3c inactive
CC1CC(C)CN(S(=O)(=O)c2ccc(C(=O)OCC(=O)NCCN3C(=O)CSC3=O)cc2)C1 (stereo unspecified)	none
COC1=C(N)C(=O)c2nc(-c3nc(C(=O)O)c(C)c(-c4ccc(OC)c(OC)c4O)c3N)ccc2C1=O	STAT3 inh-1 105.5 | STAT3 inh-2 103.2 | NFkB inh STAT3ct 97.4 | STAT1 inh STAT3c 85.3
CC(C)OCCCNc1ncnc2c1[nH]c1ccccc12	STAT3 inh-1 66 | STAT3 inh-2 62 | NFkB inh STAT3ct 18 | STAT1 inh STAT3c 32
Cc1ccc(-c2nnc(SCC(=O)Nc3cccc(C(=O)N4CCOCC4)c3)n2C)cc1	none
Clc1cccc(Cl)c1Cn1ccc(C2CC2)n1	none
Cc1ccccc1C(=O)Nn1cnc2ccccc2c1=O	none
CC1(C)Oc2ccc(NC(=O)C3COc4ccccc4O3)cc2O1 (stereo unspecified)	STAT3 inh-1 64, NF-kB neuron act 4.9, APP 5'UTR act 168 | STAT3 inh-2 inactive | NFkB inh STAT3ct inactive | STAT1 inh STAT3c inactive
NC(=O)Nc1ccc2c(c1)OCCO2	none (no result: APP 5'UTR act)
CC(=O)N1CCc2cc(C(=O)CN3CCN(c4cccc(Cl)c4)CC3)ccc21	STAT3 inh-1 45 | STAT3 inh-2 inactive | NFkB inh STAT3ct inactive | STAT1 inh STAT3c inactive
O=C(COC(=O)c1ccc[nH]c1=O)c1ccc(Cl)s1	none
COc1ccccc1NC(=O)Cc1nn(C)c(=O)c2ccccc12	STAT3 inh-1 54 | STAT3 inh-2 54 | NFkB inh STAT3ct 13 | STAT1 inh STAT3c 18
CCC(CC)C(=O)NCCCN1CCOCC1	none
CC(Oc1ccc(Cl)cc1Cl)C(=O)Nc1ccc2oc(-c3ccncc3)nc2c1 (stereo unspecified)	STAT3 inh-1 49.8 | STAT3 inh-2 49.9 | NFkB inh STAT3ct inactive | STAT1 inh STAT3c inactive
Cc1cc(C(=O)CN2C(=O)C(=O)N(CC(C)C)C2=O)c(C)n1-c1ccccc1F	none
O=C(C[n+]1ccc(Cc2ccccc2)cc1)Nc1ccccc1	none
Oc1ccccc1N=Cc1ccc[nH]1	none
O=C(Nc1ccccc1)Nc1ncc([N+](=O)[O-])s1	STAT3 inh-1 54, NF-kB neuron act 4.1 | STAT3 inh-2 inactive | NFkB inh STAT3ct inactive | STAT1 inh STAT3c inactive
Cc1cc(N2CCCCC2)nc(NCc2ccccc2)n1	STAT3 inh-1 46 | STAT3 inh-2 inactive | NFkB inh STAT3ct inactive | STAT1 inh STAT3c 21
O=C(Nc1cccc(O)c1)c1noc2c1CCc1ccccc1-2	STAT3 inh-1 83, NF-kB neuron act 6.1, APP 5'UTR act 195 | STAT3 inh-2 60 | NFkB inh STAT3ct inactive | STAT1 inh STAT3c inactive
O=C(NC1=NC2CCCCC2N1)c1ccccc1 (stereo unspecified)	STAT3 inh-1 49.2 | STAT3 inh-2 inactive | NFkB inh STAT3ct inactive | STAT1 inh STAT3c inactive
Nc1ccc(C(=O)Nc2nc3ccccc3s2)cc1	STAT3 inh-1 51.1, NF-kB neuron act 3.9, APP 5'UTR act 159.5 | STAT3 inh-2 inactive | NFkB inh STAT3ct inactive | STAT1 inh STAT3c inactive
CCSc1nc(-c2ccc(OC)cc2)cc(-c2ccccc2)c1C#N	none
O=C(O)/C=C/c1cnn(-c2ccccc2)c1	STAT3 inh-1 45 | STAT3 inh-2 inactive | NFkB inh STAT3ct inactive | STAT1 inh STAT3c inactive
CCOC(=O)CS(=O)(=O)c1ccccc1	none
